Experimental data: ChEMBL document CHEMBL5506013, “Mitochondria-Selective Dicationic Small-Molecule Ligand Targeting G-Quadruplex Structures for Human Colorectal Cancer Therapy” (J Med Chem, 2024)
Calls of active or inactive are those of the source. The rule behind the calls is not given here.

Legend:
[1] = test system: Quadruplex DNA; assay: Binding affinity to Mut 78 G4 DNA (unknown origin) assessed as increase in fluorescence intensity by fluorescence spectrophotometric analysis; assay type: nucleic-acid assay
Method in brief: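 Oligonucleotides were pre-annealed at 95 °C for 10 min, then cooled slowly. Ligand (5 uM) was mixed with 20 uM DNA in buffer. Emission was collected over 550–800 nm, and enhancement was taken at 650 nm as F/F0.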

[2] = Toxicity in BALB/c nude mouse assessed as change in hemoglobin level at 5 mg/kg, iv administered every two days for 16 days; assay type: organism-based; settings: in vivo, 384 h, time 16 day
Method in brief: (§1)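 HCT116 xenograft-bearing male Balb/c nude mice (6/group) dosed iv at 5 mg/kg every two days or with PBS. Whole blood collected at sacrifice on day 16 for hematology parameters.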

[3] = test system: HCT-116; assay: Downregulation of COX1 protein level in human HCT-116 cells at upto 4 uM incubated for 48 hrs by Western blot analysis; assay type: functional, cell-based
[4] = Toxicity in BALB/c nude mouse assessed as change in mean platelet volume at 5 mg/kg, iv administered every two days for 16 days; assay type: organism-based; settings: in vivo, 384 h, time 16 day; method in brief: as §1
[5] = test system: HCT-116; assay: Induction of ROS production in human HCT-116 cells assessed as upregulation of ROS level at upto 4 uM measured after 48 hrs in presence of MitoTEMPO by mito-sox staining based analysis; assay type: functional, cell-based
[6] = molecular target: Quadruplex DNA; assay: Binding affinity to mito 55 G4 DNA (unknown origin) assessed as dissociation constant measured upto 150 secs by isothermal titration calorimetry assay; assay type: nucleic-acid assay
[7] = test system: HCT-116; assay: Induction of DNA damage in human HCT-116 assessed as increase in gammaH2AX level at upto 4 uM incubated for 72 hrs by Western blot analysis; assay type: functional, cell-based
Method in brief: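 HCT116 cells treated with ligand at 0-4 uM for 72 h. Lysates immunoblotted for Lamin B1, p53, p21, p16, gamma-H2A.x, caspase-3 and cleaved caspase-3, with beta-actin as loading control.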

[8] = Toxicity in BALB/c nude mouse assessed as change in platelet count at 5 mg/kg, iv administered every two days for 16 days; assay type: organism-based; settings: in vivo, 384 h, time 16 day; method in brief: as §1
[9] = test system: HCT-116; assay: Induction of mitochondrial dysfunction in human HCT-116 cells assessed as decrease in extracellular acidification rate at upto 4 uM incubated for 3 hrs by Seahorse XFe24 analyzer; assay type: functional, cell-based
Method in brief: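 Seahorse Mito-stress and glycolysis stress tests on HCT116 cells treated with ligand for 3 h. Oxygen consumption rate and extracellular acidification rate recorded.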

[10] = test system: HFF-1; assay: Induction of morphological changes in human HFF-1 cells at 4 uM by microscopy based analysis; assay type: functional, cell-based
Method in brief: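 HCT116 and HFF1 cells treated with ligand at 4 uM alongside untreated controls. Morphology examined by microscopy at 100x.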

[11] = test system: HCT-116; assay: Downregulation of mitochondrial respiratory chain complex-IV level in human HCT-116 cells at upto 4 uM measured after 48 hrs by Western blot analysis; assay type: functional, cell-based
[12] = Toxicity in BALB/c nude mouse assessed as effect on lung at 5 mg/kg, iv measured after 16 hrs post injection by H and E staining based analysis; assay type: organism-based; settings: in vivo
[13] = test system: HCT-116; assay: Downregulation of lamin B1 level in human HCT-116 cells measured after 72 hrs by Western blot analysis; assay type: functional, cell-based; settings: dose <= 4.0 µM
Method in brief: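 HCT116 cells treated with ligand at 0-4 uM for 72 h. Lamin B1 and Ki67 imaged by immunofluorescence (excitation 635 nm), or lamin B1 probed on Western blot with β-actin as loading control.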

[14] = Toxicity in BALB/c nude mouse assessed as change in mean red blood cell hemoglobin content at 5 mg/kg, iv administered every two days for 16 days; assay type: organism-based; settings: in vivo, 384 h, time 16 day; method in brief: as §1
[15] = test system: HCT-116; assay: Induction of cell cycle arrest in human HCT-116 cells assessed as accumulation of cells at G0/G1 phase at 1 to 4 uM measured after 72 hrs by PI staining based flow cytometry analysis (reference value: 50.66%); assay type: functional; settings: dose 1-4 µM
Method in brief: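 HCT116 cells treated at 0-4 uM for 72 h. Cell-cycle distribution measured by flow cytometry and G0/G1 percentage recorded.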

[16] = test system: Quadruplex DNA; assay: Binding affinity to Mito 78 G4 DNA (unknown origin) assessed as increase in CD signal at 5 uM at 290 nMby circular dichroism spectroscopic analysis; assay type: nucleic-acid assay
[17] = test system: HCT-116; assay: Downregulation of ND2 mRNA level in human HCT-116 cells at 0 to 4 uM measured after 48 hrs by qRT-PCR analysis; assay type: functional, cell-based; settings: dose 0-4 µM
[18] = test system: Quadruplex DNA; assay: Binding affinity to mito 81 G4 DNA (unknown origin) assessed as increase in fluorescence intensity by fluorescence spectrophotometric analysis; assay type: nucleic-acid assay
Method in brief: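 Fluorescence titration in buffer. Ligand at 5 uM mixed with 20 uM pre-annealed DNA (95 °C for 10 min, slow cooling). Emission collected at 550-800 nm and monitored at 650 nm. Result reported as fold enhancement F/F0 over ligand alone.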

[19] = molecular target: Quadruplex DNA; assay: Binding affinity to mito 0.5-16 G4 DNA (unknown origin) assessed as dissociation constant measured upto 450 secs by surface plasmon resonance assay; assay type: nucleic-acid assay
Method in brief: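 Surface plasmon resonance in buffer at 25 °C. Four G4-mtDNAs (Mito 78, Mito 55, Mito 29, Mito 0.5-16) and the hairpin HP19 served as substrates. Kd was derived from the sensorgrams.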

[20] = test system: HCT-116; assay: Downregulation of mitochondrial respiratory chain complex I level in human HCT-116 cells at upto 4 uM measured after 48 hrs by Western blot analysis; assay type: functional, cell-based
[21] = test system: HCT-116; assay: Upregulation of p21 level in human HCT-116 cells at upto 4 uM measured after 72 hrs by Western blot analysis; assay type: functional, cell-based
Method in brief: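 HCT116 cells exposed to the ligand at 0–4 µM for 72 h. Lysates were immunoblotted for p21 together with Lamin B1, p53, p16 and γ-H2A.x, with β-actin as the loading reference.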

[22] = test system: DNA; assay: Binding affinity to SS19 DNA (non-G4 DNA) (unknown origin) assessed as increase in CD signal at 5 uM by circular dichroism spectroscopic analysis; assay type: nucleic-acid assay
[23] = test system: HCT-116; assay: Induction of DNA damage in human HCT-116 assessed as increase in tail length at upto 4 uM incubated for 72 hrs by comet assay; assay type: functional, cell-based
Method in brief: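 HCT116 cells exposed to ligand at 0-4 uM for 72 h. DNA damage assessed by comet assay with DAPI staining (excitation 405 nm), imaged at 200x, tail length measured.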

[24] = test system: HCT-116; assay: Downregulation of ND4L mRNA level in human HCT-116 cells at 0 to 4 uM measured after 48 hrs by qRT-PCR analysis; assay type: functional, cell-based; settings: dose 0-4 µM
[25] = Drug localization in nucleus of human HCT-116 cells at 1 to 8 uM incubated for 1 hrs by hoechst33342 staining based live cell imaging analysis; assay type: ADME, subcellular; settings: hct-116, 1 h, dose 1-8 µM
[26] = Drug localization in nucleus of living human HCT-116 cells assessed as colocalization at 4 uM incubated for 1 hr by Hoechst33342 staining based analysis; assay type: ADME, subcellular; settings: hct-116, 1 h
[27] = Drug localization in human HCT-116 cells by measuring red foci at 4 uM incubated for 1 hr in presence of FCCP by hoechst33342 staining based analysis; assay type: ADME, cell-based; settings: hct-116, 1 h
Method in brief: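 Pretreatment of live HCT116 cells: FCCP 1 uM for 20 min, cyclosporin A 1 uM for 24 h, DMOG 100 uM for 24 h, or MitoPDS at several concentrations for 3 h (applied after dye loading). Cells loaded with ligand 4 uM (excitation 488 nm) for 1 h and Hoechst33342 1 uM for 30 min. Red foci counted by confocal imaging in 100 cells. Mean ± SEM, t test.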

Compound: C(=C\c1ccc2ccccc2[n+]1CCCCCCCC[n+]1c(/C=C/c2ccc(N3CCCCC3)cc2)ccc2ccccc21)/c1ccc(N2CCCCC2)cc1.[I-].[I-]
- Activity [1]: inactive
- Activity [2]: Non-Toxic
- Activity [3]: Active
- Activity [4]: Non-Toxic
- Activity [5]: inactive
- Kd [6]: 60 nM
- Activity [7]: Active
- Activity [8]: Non-Toxic
- Activity [9]: Active
- Activity [10]: Active
- Activity [11]: Active
- Activity [12]: Non-Toxic
- Activity [13]: Dose-Dependent Effect
- Activity [14]: Non-Toxic
- Activity [15]: 66.01%
- Activity [16]: Active
- Activity [17]: Active
- Activity [18]: Active
- Kd [19]: 290 nM
- Activity [20]: Active
- Activity [21]: Active
- Activity [22]: inactive
- Activity [23]: Active
- Activity [24]: Active
- Drug uptake [25]: Not Active
- Drug uptake [26]: Not Active
- Drug uptake [27]: Not Active
